Where two headings read alike, the source gives them in different places.

The target in series [1] is T1, SpyCas9 (Streptococcus pyogenes serotype M1, UniProt Q99ZW2). Description: biochemical. The conditions noted are these: for IC50: Spy Cas9; for activity on Cas9 (structure–activity relationship of pamoic acid): SpyCas9, standard assay conditions.
Series [2] deals with T2, SauCas9 (Staphylococcus aureus, UniProt J7RUA5).
T2 sequence (J7RUA5 1-1053): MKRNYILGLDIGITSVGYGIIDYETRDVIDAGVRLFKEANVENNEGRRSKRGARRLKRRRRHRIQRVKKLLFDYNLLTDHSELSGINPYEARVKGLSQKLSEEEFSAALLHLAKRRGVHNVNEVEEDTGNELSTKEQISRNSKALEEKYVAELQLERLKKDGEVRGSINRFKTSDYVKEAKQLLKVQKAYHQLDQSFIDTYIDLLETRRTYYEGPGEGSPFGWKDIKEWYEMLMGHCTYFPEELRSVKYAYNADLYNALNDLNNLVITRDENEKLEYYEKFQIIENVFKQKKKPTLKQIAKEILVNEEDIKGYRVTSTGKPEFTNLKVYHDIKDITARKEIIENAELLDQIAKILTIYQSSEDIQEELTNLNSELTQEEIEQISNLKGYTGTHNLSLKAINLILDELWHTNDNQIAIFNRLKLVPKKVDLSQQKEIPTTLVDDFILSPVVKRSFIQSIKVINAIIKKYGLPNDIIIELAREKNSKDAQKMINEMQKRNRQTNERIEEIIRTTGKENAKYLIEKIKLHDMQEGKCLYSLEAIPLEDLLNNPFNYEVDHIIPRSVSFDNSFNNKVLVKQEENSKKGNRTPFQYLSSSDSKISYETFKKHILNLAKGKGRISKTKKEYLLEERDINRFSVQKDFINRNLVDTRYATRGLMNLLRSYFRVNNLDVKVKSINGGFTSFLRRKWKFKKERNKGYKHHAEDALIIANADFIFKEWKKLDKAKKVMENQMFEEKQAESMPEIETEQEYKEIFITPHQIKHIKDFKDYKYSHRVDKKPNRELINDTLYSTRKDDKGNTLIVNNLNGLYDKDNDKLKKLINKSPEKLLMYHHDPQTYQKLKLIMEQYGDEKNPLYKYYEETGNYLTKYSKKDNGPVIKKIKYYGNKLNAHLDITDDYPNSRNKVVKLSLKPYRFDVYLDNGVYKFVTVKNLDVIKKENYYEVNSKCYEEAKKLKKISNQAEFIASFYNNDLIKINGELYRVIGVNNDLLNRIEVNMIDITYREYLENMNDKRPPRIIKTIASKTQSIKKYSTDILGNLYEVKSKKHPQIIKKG
Description: In vitro purified enzyme activity assay for SauCas9. Format: biochemical. To be noted: IC50, in vitro purified enzyme assay, Sau Cas9.

Series [3] has as its target T1, SpyCas9. The series can be described thus: Two-plasmid-based bacterial survival assay. Format: cell-based. The conditions noted are these: IC50, bacteria-based assay, Spy Cas9; bacterial survival assay using pCas and pTarget-sgSSEA plasmids, E. coli MG1655. Put shortly: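 E. coli MG1655 competent cells carrying pCas (SpyCas9) electroporated with pTarget-sgSSEA, or the pT-sgControl plasmid as reference. Test compound added to the electroporated bacteria for 1.5 h at 32 °C, then plated on LB with kanamycin and spectinomycin and incubated overnight. Colonies counted and expressed as a percentage of the compound-treated sgControl strain at the same concentration (100%).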

Series [4] concerns the target T1, SpyCas9. Format: cell-based. The gist of the method:
(§1)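 MG1655 competent cells carrying pCas (SpyCas9 or SauCas9) were electroporated with 300 ng pTarget-sgSSEA (867 bp) or its Sau version, which carries an 867-bp homologous recombination repair template. Test compound was added to 700 μl LB right after electroporation, held 1.5 h at 32 °C, then plated on LB agar with 100 μg/ml kanamycin and 100 μg/ml spectinomycin. The SSEA site was genotyped by PCR.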

In series [5] the target is T2, SauCas9. Format: cell-based. The gist of the method:
as §1

The target in series [6] is T1, SpyCas9. The series can be described thus: Surface plasmon resonance assay. Format: binding. Put shortly: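 His-tagged SpyCas9, Ni–NTA purified and imidazole-eluted, amine-coupled to a CM5 chip at 100 μg/ml. Test compounds were diluted in 1× PBST to a series of concentrations and injected at 30 μl/min, with 120 s association and 120 s dissociation. Equilibrium KD was fitted from the response curves.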

Another series addresses FnoCas12a (Francisella tularensis subsp. novicida, UniProt A0Q7Q2). Format: biochemical.
The test system of a further series is LbaCas12a. Description: LbaCas12a activity assay. To be noted: complete inhibition refers to 50 μM or above. Format: biochemical, Lachnospiraceae bacterium.
In a further series the test system is E. coli MG1655. The series can be described thus: Toxicity to bacteria in the two-plasmid-based bacterial survival assay. Format: cell-based. To be noted: for toxicity to E. coli: MG1655, bacterial survival assay. The gist of the method:
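MG1655 pCas-competent cells were electroporated with pT-sgControl. Test compound was added to 700 μl LB immediately afterwards and incubated 1.5 h at 32 °C, then plated on LB agar with kanamycin and spectinomycin (100 μg/ml each). Colonies were counted after overnight incubation; biological replicates n = 3.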

For series [7] the following is noted: in humans; cited from earlier work.
Series [8] concerns SpyCas9. The series can be described thus: biochemical. Details: species or system Streptococcus pyogenes.
Series [9] has as its target T1, SpyCas9. The series can be described thus: GFP-disruption assay in HEK293FT cells. Format: cell-based.
Series [10] has as its target T1, SpyCas9. Format: cell-based. The gist of the method:
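HEK293FT cells, ~2 × 10^5 per well, were seeded 1 day before transfection (Lipofectamine 3000) with 1 μg PX459-SpyCas9-sgCOSMC, -sgEMX1 or -sgControl. Test compound was added 0 or 6 h post-transfection, and cells were kept 24 h at 37 °C, then selected with 2.5 μg/ml puromycin for 36–48 h. Target loci were PCR-amplified, Sanger-sequenced and scored by TIDE.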
This is another data set of the same source.

In series [11] the target is T2, SauCas9. Description: SauCas9-mediated genome editing of COSMC in HEK293FT cells, TIDE analysis. Format: cell-based. Put shortly: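 HEK293FT wt cells were co-transfected (Lipofectamine 3000) with 1 μg miniCMV-SaCas9 and 1 μg pGL3 carrying sgCOSMC-Sau or sgControl. Test compound was added right after transfection for 24 h, followed by 2.5 μg/ml puromycin selection. The COSMC locus was PCR-amplified (40 cycles), Sanger-sequenced, and editing efficiency was obtained by TIDE analysis.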

For the next series, the target named is BE4 base editor (Streptococcus pyogenes, UniProt Q99ZW2, D10A). The series can be described thus: BE4-mediated base editing of EMX1 in HEK293FT cells, EditR analysis. Format: cell-based.
Series [12] deals with SpyCas9-mediated genome editing of PCSK9. The series can be described thus: SpyCas9-mediated anti-PCSK9 mouse model by hydrodynamic injection. Format: in vivo, BALB/c mice. The conditions noted are these: for plasma total cholesterol restored to the level of the control: 3rd blood collection. The gist of the method:
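On days 1, 4 and 7, 90 μg PX459-SpyCas9-sgPCSK9 or -sgControl in 2 ml saline was injected hydrodynamically into the tail vein over 5–8 s. Orbital blood (~100 μl) was taken days 2, 5 and 8, and heparin plasma (20 μl) was assayed by PCSK9 ELISA.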

Setting [13] is: IC50, in vitro purified enzyme assay, linear substrates (87 bp oligonucleotide or 2.5 kb linear DNA).
The mark [14] stands for this setting: IC50, in vitro purified enzyme assay, supercoil (circular) plasmid substrate pcDNA3.1/CT-GFP.
The mark [15] stands for this setting: linear substrates (87 bp oligonucleotide).
Setting [16] is: supercoil (circular) plasmid substrate.

For the compound `COc1cccc2c1C(=O)c1c(O)c3c(c(O)c1C2=O)C[C@@](O)(C(=O)CO)C[C@@H]3O[C@H]1C[C@H](N)[C@@H](O)[C@H](C)O1` [Epirubicin], the IC50 at SpyCas9 [1] (setting [13]) was in the range of 2 to 5 µM; on SpyCas9 [1] (setting [14]), 2 to 5 µM; at SauCas9 [2] (setting [15]), 6.25 to 12.5 µM; against SauCas9 [2] (setting [16]), 3.13 to 6.25 µM; against SpyCas9 [3] it was 3.13 to 6.25 µM; against SpyCas9 [4], 6.25 to 12.5 µM. Further, the IC50 against SauCas9 [5] was ~6.25 µM. In addition, the Kd at SpyCas9 [6] is > 1000 µM. Besides, the “effect on the activity of FnoCas12a” value at FnoCas12a is “completely inhibit”. For the same compound, the “effect on the activity of LbaCas12a” value in the series on LbaCas12a is recorded as “completely inhibit”. For the same compound, in the series with E. coli MG1655 (at a concentration of 50 μM), the “toxicity to electroporated bacteria” value is “significant toxicity”. Besides, the “site of metabolism / elimination” value in series [7] was “mainly metabolized in human liver”.

As for `O=C(O)c1cc(/N=N/c2ccc(O)c(C(=O)O)c2)ccc1O` [Olsalazine, olsalazine], at SpyCas9 [1], the “activity on Cas9 (structure–activity relationship of pamoic acid)” value (“activity on Cas9” for short) was “inactive”.

With `O=C(O)c1cc2ccccc2c(Cc2c(O)c(C(=O)O)cc3ccccc23)c1O` [Pamoic acid], the concentration for half-maximal inhibition (IC50) against SpyCas9 [1] (setting [13]) was 10 to 20 µM; against SpyCas9 [1] (setting [14]), 400 to 600 µM; on SauCas9 [2] (setting [15]) it was 25 to 50 µM; on SauCas9 [2] (setting [16]), 500 to 1000 µM; at SpyCas9 [3] it was 200 to 400 µM; on SpyCas9 [4], ~400 µM. In addition, the 50% inhibitory concentration (IC50) against SauCas9 [5] is 250 to 500 µM; against SpyCas9 [9], 20 to 50 µM; against SpyCas9 [10], 20 to 50 µM; on SauCas9 [11] it was 20 to 50 µM; on BE4 base editor it was ~50 µM. Also, the “effect of mutation of catalytic residues D10 or H840 on the IC50” value in the series on SpyCas9 [8] was “did not affect”. Also, the “effect on the activity of FnoCas12a” value on FnoCas12a is “inactive to or weakly inhibited”. In addition, the “effect on the activity of LbaCas12a” value in the series on LbaCas12a is “inactive to or weakly inhibited”. For the same compound, the “plasma total cholesterol restored to the level of the control” value in series [12] (80 mg/kg) and in series [12] (160 mg/kg) was “largely restored” in each case. The “effect on the basal level of PCSK9 in vehicle-treated (sgControl) mice” value in series [12] (160 mg/kg) is recorded as “did not interfere”. Further, the “restoration of plasma PCSK9 level” value in series [12] (80 or 160 mg/kg intraperitoneal, 1st, 2nd, or 3rd treatment cycle) is listed as “completely restore”. Besides, in [12] (intraperitoneal), the “dose from which a dose-dependent preventative effect on plasma PCSK9 starts” value is recorded as ≥ 20 mg/kg. In addition, the “effect on PCSK9 allele modifications in liver (NGS)” value in series [12] (medium dose of 40 mg/kg) was “largely reduced but not totally prevented”. Further, the “toxicity to E. coli” value in the series with E. coli MG1655 was “did not appear to be much toxic”. In addition, the “site of metabolism / elimination” value in series [7] was “mainly metabolized in human liver”.

As to `O=C(O)c1ccccc1O` [Salicylic acid, salicylic acid], the “activity on Cas9” value on SpyCas9 [1] was “inactive”.

Regarding `OCCOCCN1CCN(C(c2ccccc2)c2ccc(Cl)cc2)CC1` (stereo not shown) [Hydroxyzine pamoate], the IC50 was 20 to 50 µM against SpyCas9 [1] (setting [13]) and > 200 µM against SpyCas9 [1] (setting [14]).

As to `Nc1ccc(O)c(C(=O)O)c1` [5-aminosalicylic acid], on SpyCas9 [1], the “activity on Cas9” value was “inactive”.

In the case of `CC1(C)[C@@H](OC(=O)CCC(=O)O)CC[C@]2(C)[C@H]3C(=O)C=C4[C@@H]5C[C@@](C)(C(=O)O)CC[C@]5(C)CC[C@@]4(C)[C@]3(C)CC[C@@H]12` [Carbenoxolone], the 50% inhibitory concentration (IC50) on SpyCas9 [1] (setting [13]) is 5 to 10 µM; against SpyCas9 [1] (setting [14]), ~100 µM; on SauCas9 [2] (setting [15]) it was 25 to 50 µM; against SauCas9 [2] (setting [16]), 100 to 200 µM; against SpyCas9 [3], ~200 µM; against SpyCas9 [4], 50 to 100 µM. The IC50 at SauCas9 [5] was in the range of 100 to 200 µM; against SpyCas9 [9] it was 10 to 20 µM; at SpyCas9 [10], 20 to 50 µM; at SauCas9 [11], 20 to 50 µM; against BE4 base editor it was 20 to 50 µM. Also, in the series on SpyCas9 [8], the “effect of mutation of catalytic residues D10 or H840 on the IC50” value is on record as “did not affect”. For the same compound, on FnoCas12a, the “effect on the activity of FnoCas12a” value was “inactive to or weakly inhibited”. Moreover, the “effect on the activity of LbaCas12a” value in the series with LbaCas12a was “inactive to or weakly inhibited”. Further, in series [12] (160 mg/kg), the “effect on the basal level of PCSK9 in vehicle-treated (sgControl) mice” value is “did not interfere”. In addition, the “plasma total cholesterol restored to the level of the control” value in [12] (160 mg/kg) was “largely restored”. Moreover, the “preventive effect on loss of plasma PCSK9” value in series [12] (high doses of 80 or 160 mg/kg, 2nd or 3rd treatment cycle) is “strong preventive effects”. For the same compound, the “toxicity to E. coli” value in the series on E. coli MG1655 is given as “did not appear to be much toxic”.

Turning to `CN1CCCN=C1/C=C/c1cccc(O)c1` [Oxantel pamoate], the IC50 on SpyCas9 [1] (read-out: IC50, in vitro purified enzyme assay, supercoil (circular) plasmid substrate pcDNA3.1/CT-GFP) was > 200 µM.

These data come from publication PMC11951523 (Genome Biology, 2025).
